The text below walks through data of ChEMBL document CHEMBL1821641, “Synthesis and biological evaluation of 1-substituted-3(5)-(6-methylpyridin-2-yl)-4-(quinoxalin-6-yl)pyrazoles as transforming growth factor-β type 1 receptor kinase inhibitors” (Eur J Med Chem, 2011).

Where only a bound is given, the exact number is not on record here.

For orientation: IC50 means the concentration that inhibits the measured activity by half.

Series [1] is filed under the species Homo sapiens. Kind of series: Selectivity index, ratio of IC50 for human recombinant p38alpha to IC50 for human recombinant ALK5. The method, boiled down: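 Ratio of IC50 values from two radiometric (33P) protein kinase assays run by a contract lab. ALK5 assay: human recombinant GST-fusion kinase domain expressed in Sf9 cells via baculovirus, with casein as substrate. p38α assay: untagged human recombinant enzyme expressed in E. coli and Ni-agarose purified, with ATF2 as substrate, tested up to 1 μM. Index = IC50 p38α / IC50 ALK5.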

The target in series [2] is T1, TGF-beta receptor type-1 (Homo sapiens, UniProt P36897).
T1 sequence (P36897 whole entry): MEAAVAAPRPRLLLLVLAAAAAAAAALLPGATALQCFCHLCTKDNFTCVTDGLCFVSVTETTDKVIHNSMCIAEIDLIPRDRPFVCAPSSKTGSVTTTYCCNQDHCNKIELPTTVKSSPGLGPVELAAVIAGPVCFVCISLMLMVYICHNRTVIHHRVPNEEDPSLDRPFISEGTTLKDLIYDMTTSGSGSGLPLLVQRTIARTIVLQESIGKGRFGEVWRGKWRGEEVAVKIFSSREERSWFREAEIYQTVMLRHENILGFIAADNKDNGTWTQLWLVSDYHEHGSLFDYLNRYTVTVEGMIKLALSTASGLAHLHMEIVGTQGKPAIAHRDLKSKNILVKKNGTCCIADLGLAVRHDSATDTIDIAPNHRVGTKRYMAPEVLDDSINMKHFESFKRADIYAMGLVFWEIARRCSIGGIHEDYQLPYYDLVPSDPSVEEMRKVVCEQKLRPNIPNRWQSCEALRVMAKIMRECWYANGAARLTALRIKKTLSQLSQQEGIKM
Kind of series: Inhibition of human recombinant GST-fused ALK5 expressed in insect Sf9 cells using casein as substrate by radiometric kinase assay.

In series [3] the target is Mitogen-activated protein kinase 14 (Homo sapiens, UniProt Q16539). As to the kind of experiment: Inhibition of human recombinant p38alpha expressed in Escherichia coli using ATF2 as substrate by radiometric kinase assay.
Chain of Mitogen-activated protein kinase 14 (Q16539 whole entry): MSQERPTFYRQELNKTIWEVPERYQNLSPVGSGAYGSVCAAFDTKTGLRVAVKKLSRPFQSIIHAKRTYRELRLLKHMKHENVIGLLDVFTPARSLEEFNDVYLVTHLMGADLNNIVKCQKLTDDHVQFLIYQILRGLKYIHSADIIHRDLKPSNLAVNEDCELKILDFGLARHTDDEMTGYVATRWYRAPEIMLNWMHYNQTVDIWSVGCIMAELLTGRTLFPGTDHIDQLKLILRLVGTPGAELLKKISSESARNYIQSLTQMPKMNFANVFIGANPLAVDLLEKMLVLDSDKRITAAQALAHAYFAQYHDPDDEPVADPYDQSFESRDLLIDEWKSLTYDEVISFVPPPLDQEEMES
Series [4] is described as follows: Chemical stability of compound. It is filed as physicochemical.

Turning to `Cc1cccc(-c2nn(CC(=S)Nc3ccccc3)cc2-c2ccc3nccnc3c2)n1`, the Ratio IC50 in series [1] was > 77. Moreover, the IC50 was 0.013 µM in series [2] and > 1 µM in series [3]. For the same compound, the Stability entry in series [4] is given as “Stable”.
As to `Cc1cccc(-c2nn(CC(=S)Nc3cccc(C#N)c3)cc2-c2ccc3nccnc3c2)n1`, the Ratio IC50 in series [1] is > 38. For the same compound, the IC50 in series [2] is 0.026 µM; in series [3], > 1 µM.
As to `Cc1cccc(-c2c(-c3ccc4nccnc4c3)cnn2CC(=O)Nc2ccccc2)n1`, in series [1], the Ratio IC50 was > 7. For the same compound, the values for the half-inhibitory concentration (IC50) in series [2] and in series [3] were 0.143 µM and > 1 µM, respectively.
In the case of `Cc1cccc(-c2nn(CC(=O)Nc3cccc(C(N)=O)c3)cc2-c2ccc3nc(C)c(C)nc3c2)n1`, the IC50 in series [2] and in series [3] was > 1 µM in each case.
Turning to `Cc1cccc(-c2nn(CC(=O)Nc3ccccc3)cc2-c2ccc3nc(C)c(C)nc3c2)n1`, the IC50 in series [2] and in series [3] was > 1 µM each time.
For `Cc1cccc(-c2nn(CCC(=O)Nc3ccccc3)cc2-c2ccc3nccnc3c2)n1`, the Ratio IC50 in series [1] is > 12. Further, the IC50 in series [2] was 0.082 µM; in series [3], > 1 µM.
As to `Cc1cccc(-c2nn(CC(=O)Nc3cccc(C(N)=O)c3)cc2-c2ccc3nccnc3c2)n1`, in series [1], the Ratio IC50 was > 21. Besides, the IC50 was 0.048 µM in series [2] and > 1 µM in series [3].
In the case of `Cc1cccc(-c2c(-c3ccc4nc(C)c(C)nc4c3)cnn2CC(=O)Nc2ccccc2)n1`, the IC50 in series [2] and in series [3] was > 1 µM throughout.
For the compound `Cc1cccc(-c2nn(CCC(=O)Nc3cccc(C#N)c3)cc2-c2ccc3nc(C)c(C)nc3c2)n1`, the IC50 in series [2] and in series [3] was > 1 µM in each case.
With `Cc1cccc(-c2nn(CC(=S)Nc3cccc(C#N)c3)cc2-c2ccc3nc(C)c(C)nc3c2)n1`, the IC50 in series [2] and in series [3] was > 1 µM throughout.
`Cc1cccc(-c2nn(CC(=O)Nc3cccc(C#N)c3)cc2-c2ccc3nc(C)c(C)nc3c2)n1`: the IC50 in series [2] and in series [3] was > 1 µM in each case.
`Cc1cccc(-c2c(-c3ccc4nc(C)c(C)nc4c3)cnn2CC(=O)Nc2cccc(C#N)c2)n1`: the IC50 in series [2] and in series [3] was > 1 µM in each case.
Take `Cc1cccc(-c2nn(CC(=O)Nc3cccc(C#N)c3)cc2-c2ccc3nccnc3c2)n1`: in series [1], the Ratio IC50 was > 7. Further, the IC50 is 0.153 µM in series [2] and > 1 µM in series [3].
With `Cc1cccc(-c2nn(CC(=S)Nc3ccccc3)cc2-c2ccc3nc(C)c(C)nc3c2)n1`, the IC50 in series [2] and in series [3] was > 1 µM in each case.
With `Cc1cccc(-c2nn(CC(=O)Nc3ccccc3)cc2-c2ccc3nccnc3c2)n1`, the Ratio IC50 in series [1] is > 26. Also, the IC50 in series [2] is 0.038 µM; in series [3], > 1 µM.
The corresponding values for `Cc1cccc(-c2c(-c3ccc4nccnc4c3)cnn2CC(=O)Nc2cccc(C#N)c2)n1` are > 1, 0.737 µM and > 1 µM.
`Cc1cccc(-c2[nH]c(Cc3cccc(C(N)=O)c3)nc2-c2ccc3nccnc3c2)n1`: the Ratio IC50 in series [1] came out at 28.
